# Laboratory results as given in ChEMBL document CHEMBL1800028, “Analogues of 4-[(7-Bromo-2-methyl-4-oxo-3H-quinazolin-6-yl)methylprop-2-ynylamino]-N-(3-pyridylmethyl)benzamide (CB-30865) as potent inhibitors of nicotinamide phosphoribosyltransferase (Nampt)” (J Med Chem, 2010).
# pEC50, pIC50: −log10 of the molar value. Activity calls are given as the source filed them. The rule behind the calls is not given here.
# Tests used:
# [1] = target: T1, Nicotinamide phosphoribosyltransferase (Homo sapiens, UniProt P43490); assay: Inhibition of Nampt activity in H2O2-induced DNA damage in human MCF10A cells stably transfected with PIK3CA (H1047R) assessed as loss of PARP activity; format: cell-based; conditions: MCF-10A
# Target sequence in this assay (P43490 whole entry, looked up): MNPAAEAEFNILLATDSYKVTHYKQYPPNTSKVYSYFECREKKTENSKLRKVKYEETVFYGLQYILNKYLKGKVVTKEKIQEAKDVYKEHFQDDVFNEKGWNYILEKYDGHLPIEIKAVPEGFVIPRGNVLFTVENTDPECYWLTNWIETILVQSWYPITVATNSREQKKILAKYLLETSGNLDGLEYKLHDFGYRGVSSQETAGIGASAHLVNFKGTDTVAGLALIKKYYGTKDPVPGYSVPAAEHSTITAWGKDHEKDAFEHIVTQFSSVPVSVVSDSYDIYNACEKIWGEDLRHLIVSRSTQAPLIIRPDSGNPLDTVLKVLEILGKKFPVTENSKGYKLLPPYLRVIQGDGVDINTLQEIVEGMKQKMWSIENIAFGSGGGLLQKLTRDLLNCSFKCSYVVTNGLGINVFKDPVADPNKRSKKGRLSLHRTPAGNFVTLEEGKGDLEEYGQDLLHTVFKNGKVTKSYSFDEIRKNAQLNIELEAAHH
# HCT-116 [2] = assay: Cytotoxicity against human HCT116 cells after 72 hrs; format: functional
# Method in brief: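 HCT116 colon carcinoma cells treated with compound for 72 h; viability read out as cellular ATP levels.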
# [3] = target: T1, Nicotinamide phosphoribosyltransferase; assay: Inhibition of nicotinamide phosphoribosyltransferase-catalyzed conversion of nicotinamide to nicotinamide mononucleotide
# Method in brief: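 Coupled-enzyme format: Nampt turnover of nicotinamide to NMN monitored through a downstream coupled reaction; IC50 determined.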
# Target sequence in this assay (P43490 whole entry): as the sequence (P43490 whole entry, looked up) above
# HCT-116 [4] = assay: Cytotoxicity against human HCT116 cells after 72 hrs in presence of 10 uM exogenous nicotinic acid; format: functional, cell-based; conditions: HCT-116, 72 h
# Method in brief: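 HCT116 colon carcinoma cells treated for 72 h with compound plus 10 μM exogenous nicotinic acid to test whether killing depends on Nampt; viability read out as cellular ATP levels.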
# WIL2 = assay: Cytotoxicity against human W1L2 cells; format: functional, cell-based
# Thymidylate synthase = Thymidylate synthase (Homo sapiens, UniProt P04818); assay: Inhibition of thymidylate synthase
# Sequence of Thymidylate synthase (P04818 whole entry): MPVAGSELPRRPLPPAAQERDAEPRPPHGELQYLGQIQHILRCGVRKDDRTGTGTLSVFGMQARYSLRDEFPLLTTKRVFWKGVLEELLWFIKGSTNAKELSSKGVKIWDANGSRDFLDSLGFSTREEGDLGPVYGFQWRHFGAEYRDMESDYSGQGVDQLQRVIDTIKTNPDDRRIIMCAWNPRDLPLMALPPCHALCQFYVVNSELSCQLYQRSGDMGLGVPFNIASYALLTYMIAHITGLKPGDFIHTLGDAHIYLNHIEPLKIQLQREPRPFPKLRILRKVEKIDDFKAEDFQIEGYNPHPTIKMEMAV
# [5] = target: T1, Nicotinamide phosphoribosyltransferase; assay: Inhibition of nicotinamide phosphoribosyltransferase-catalyzed conversion of nicotinamide to nicotinamide mononucleotide relative to untreated enzyme; conditions: concentration not given here
# Target sequence in this assay (P43490 whole entry, looked up): as the sequence (P43490 whole entry, looked up) above
# [6] = target: T1, Nicotinamide phosphoribosyltransferase; assay: Inhibition of nicotinamide phosphoribosyltransferase-mediated decrease in cellular NAD level
# Target sequence in this assay (P43490 whole entry): as the sequence (P43490 whole entry, looked up) above
# [7] = target: T1, Nicotinamide phosphoribosyltransferase; assay: Inhibition of nicotinamide phosphoribosyltransferase-catalyzed conversion of nicotinamide to nicotinamide mononucleotide at 10 uM
# Target sequence in this assay (P43490 whole entry, looked up): as above
Compound,inhibitory concentration [1] [µM],Activity (HCT-116 [2]) [µM],pIC50 [3],further results
CC(C)=CCN(Cc1cc2c(=O)n(C)nnc2cc1Cl)c1ccc(C(=O)NCc2cccnc2)cc1,0.0017,0.003,–,–
C#CCN(Cc1cc2c(=O)n(C)c(C)nc2cc1Cl)c1ccc(C(=O)NCc2cccnc2)cc1,0.00045,0.0021,9.26,–
Cn1cnc2cc(Cl)c(CN(CC3CC3)c3ccc(C(=O)NCc4cccnc4)cc3)cc2c1=O,0.012,0.11,7.89,–
C#CCN(Cc1ccc2nc(C)n(C)c(=O)c2c1)c1ccc(C(=O)NCc2ccc3c(c2)OCO3)cc1,> 5,>10,7.07,–
Cn1cnc2cc(Cl)c(C(=O)Nc3ccc(C(=O)NCc4cccnc4)cc3)cc2c1=O,0.048,0.73,7.92,–
Cc1nc2ccc(CN(CC3CC3)c3ccc(C(=O)NCc4cccnc4)cc3)cc2c(=O)n1C,0.019,0.11,5.59,–
C#CCN(Cc1cc2c(=O)n(C)c(C)nc2cc1Cl)c1ccc(C(=O)NCc2nc3ccccc3[nH]2)cc1,3.2,5.7,7.40,–
C#CCN(Cc1ccc2nc(C)n(C)c(=O)c2c1)c1ccc(C(=O)NCc2nc3ccccc3[nH]2)cc1,> 5,5.4,6.89,–
C#CCN(Cc1ccc2nc(C)n(C)c(=O)c2c1)c1ccc(C(=O)NCc2ccc(F)c(F)c2)cc1,> 5,>10,7.52,–
CCCN(Cc1ccccc1Cl)c1ccc(C(=O)NCc2cccnc2)cc1,0.24,3.5,7.82,–
C#CCN(Cc1ccc2nc(C)n(C)c(=O)c2c1)c1ccc(C(=O)NCc2ccc(F)cc2F)cc1,> 5,>10,7.31,–
CC(C)=CCN(Cc1cc2c(=O)n(C)c(C)nc2cc1Cl)c1ccc(C(=O)NCc2nc3ccccc3[nH]2)cc1,> 5,6.4,7.60,–
Cc1nc2ccc(CN(C(=O)C3CC3)c3ccc(C(=O)NCc4cccnc4)cc3)cc2c(=O)n1C,2.6,>10,< 5.00,–
CC(C)=CC(=O)N(Cc1cc2c(=O)n(C)cnc2cc1Cl)c1ccc(C(=O)NCc2cccnc2)cc1,0.37,4.1,6.18,–
CC(C)=CCN(Cc1cc2c(=O)n(C)cnc2cc1Cl)c1ccc(C(=O)NCc2cccnc2)cc1,0.0005,0.0073,8.59,pEC50 (HCT-116 [4]): < 5.00
CN(Cc1ccccc1Cl)c1ccc(C(=O)NCc2cccnc2)cc1,–,–,< 5.00,–
C#CCN(Cc1ccc2ncn(C)c(=O)c2c1)c1ccc(C(=O)NCc2cccnc2)cc1,0.025,0.3,7.92,–
C/C=C/CN(Cc1ccc2nc(C)n(C)c(=O)c2c1)c1ccc(C(=O)NCc2cccnc2)cc1,0.0016,0.0044,8.54,–
CC(C)CN(Cc1ccccc1Cl)c1ccc(C(=O)NCc2cccnc2)cc1,–,–,6.38,–

Compound,inhibitory concentration [1] [µM],Activity (HCT-116 [2]) [µM],pIC50 [3],further results
C#CCN(Cc1ccc2nc(C)n(C)c(=O)c2c1)c1ccc(C(=O)NCc2ccc(Cl)cc2)cc1,> 5,>10,6.82,–
C#CCN(Cc1cc2c(=O)n(C)c(CN3CCN(C)CC3)nc2cc1Cl)c1ccc(C(=O)NCc2cccnc2)cc1,5e-05,0.00046,9.51,pEC50 (WIL2): 9.31
CC(C)CCN(Cc1ccccc1Cl)c1ccc(C(=O)NCc2cccnc2)cc1,0.0079,0.39,8.21,pEC50 (HCT-116 [4]): < 5.00
C#CCN(Cc1cc2c(=O)[nH]c(C)nc2cc1Br)c1ccc(C(=O)NCc2ccccn2)cc1,–,–,–,pIC50 (Thymidylate synthase): 6.81; inhibition [5]: 90%
O=C(NCc1cccnc1)c1ccc(N(Cc2ccccc2)Cc2ccccc2Cl)cc1,0.17,0.7,6.96,–
Cc1c(Sc2ccc(C(=O)NCc3cccnc3)cc2)[nH]c2nc(N)nc(N)c12,–,–,5.92,–
Cc1c(Sc2ccc(C(=O)NCCc3cccnc3)cc2)[nH]c2nc(N)nc(N)c12,–,>10,7.05,–
C#CCN(Cc1cc2c(=O)n(C)c(CO)nc2cc1Cl)c1ccc(C(=O)NCc2cccnc2)cc1,0.0001,0.0016,9.10,–
CC(C)=CCN(Cc1cc2c(=O)n(C)c(C)nc2cc1Cl)c1ccc(C(=O)NCc2cccnc2)cc1,0.0018,0.0095,7.96,pEC50 (HCT-116 [4]): < 5.00
C#CCN(Cc1ccc2nc(C)n(C)c(=O)c2c1)c1ccc(C(=O)NCc2ccccc2F)cc1,> 5,9.7,7.47,–
C#CCCN(Cc1ccc2nc(C)n(C)c(=O)c2c1)c1ccc(C(=O)NCc2cccnc2)cc1,2.9,6.3,6.02,–
C#CCCN(Cc1cc2c(=O)n(C)cnc2cc1Cl)c1ccc(C(=O)NCc2cccnc2)cc1,0.03,0.15,7.92,–
Cc1nc2c(c(=O)[nH]1)CN(C(=O)c1ccc(C(=O)NCc3cccnc3)cc1)CC2,> 5,>10,5.14,–
Cn1cnc2cc(Cl)c(NCc3ccc(C(=O)NCc4cccnc4)cc3)cc2c1=O,0.0093,0.42,8.42,–
CC(C)=CCN(Cc1ccc2nc(C)n(C)c(=O)c2c1)c1ccc(C(=O)NCc2cccnc2)cc1,0.00023,0.0035,8.85,–
CCCCN(Cc1ccccc1Cl)c1ccc(C(=O)NCc2cccnc2)cc1,–,–,< 5.00,–
CCN(Cc1ccccc1Cl)c1ccc(C(=O)NCc2cccnc2)cc1,> 5,>10,6.48,–
C#CCN(Cc1ccc2nc(C)n(C)c(=O)c2c1)c1ccc(C(=O)NCc2cccc(F)c2)cc1,> 5,>10,6.60,–
C#CCN(Cc1cc2c(O)nc(C)nc2cc1Br)c1ccc(C(=O)NCc2cccnc2)cc1,–,–,–,pEC50 (WIL2): 8.55

Compound,inhibitory concentration [1] [µM],Activity (HCT-116 [2]) [µM],pIC50 [3],further results
CC(C)=CCN(Cc1ccc2ncn(C)c(=O)c2c1)c1ccc(C(=O)NCc2cccnc2)cc1,0.0004,0.004,8.92,–
C#CCN(Cc1ccc2nc(C)n(C)c(=O)c2c1)c1ccc(C(=O)NCc2ccc(F)c(F)c2F)cc1,> 5,>10,7.01,–
O=C(CCCCCCCn1cc(-c2cccnc2)nn1)Nc1ccccc1-c1ccccc1,–,–,–,pIC50 [6]: 8.52
Cc1[nH]c2nc(N)[nH]c(=O)c2c1Sc1ccc(C(=O)NCc2cccnc2)cc1,> 5,–,5.55,–
C#CCN(Cc1ccc2nc(C)n(C)c(=O)c2c1)c1ccc(C(=O)NCc2cccnc2)cc1,0.0095,0.034,8.44,–
CC(C)=CC(=O)N(Cc1ccc2nc(C)n(C)c(=O)c2c1)c1ccc(C(=O)NCc2cccnc2)cc1,2.2,>10,< 5.00,–
Cc1noc(C)c1CN(Cc1ccc2nc(C)n(C)c(=O)c2c1)c1ccc(C(=O)NCc2cccnc2)cc1,0.012,5.3,6.68,–
C#CCN(Cc1cc2c(=O)n(C)c(CN3CCN(CCCN)CC3)nc2cc1Cl)c1ccc(C(=O)NCc2cccnc2)cc1,0.0018,0.018,9.52,–
Cc1nc2c(c(=O)[nH]1)CN(C(=O)Nc1ccc(C(=O)NCc3cccnc3)cc1)CC2,> 5,>10,7.54,–
O=C(NCc1cccnc1)c1ccc(N(Cc2ccccc2Cl)CC2CC2)cc1,0.011,0.059,8.89,–
Cn1cnc2cc(Cl)c(CN(CC(N)=O)c3ccc(C(=O)NCc4cccnc4)cc3)cc2c1=O,> 1,>10,7.25,pEC50 (HCT-116 [4]): < 5.00
C#CCN(Cc1cc2c(=O)[nH]c(C)nc2cc1Br)c1ccc(C(=O)NCc2ccncc2)cc1,–,–,–,pIC50 (Thymidylate synthase): 6.81
C/C=C/CN(Cc1ccccc1Cl)c1ccc(C(=O)NCc2cccnc2)cc1,0.0089,0.099,8.82,–
C#CCN(Cc1ccccc1Cl)c1ccc(C(=O)NCc2cccnc2)cc1,0.15,2.4,8.38,pEC50 (HCT-116 [4]): < 5.00
Nc1nc(N)c2c(CCc3ccc(C(=O)NCc4cccnc4)cc3)c[nH]c2n1,> 5,>10,6.22,–
C#CCN(Cc1coc2nc(N)nc(N)c12)c1ccc(C(=O)NCc2cccnc2)cc1,> 5,>10,< 5.00,–
CC(C)=CCN(Cc1ccccc1Cl)c1ccc(C(=O)NCc2cccnc2)cc1,0.0032,0.016,8.72,pEC50 (HCT-116 [4]): < 5.00
C#CCN(Cc1ccc2nc(C)n(C)c(=O)c2c1)c1ccc(C(=O)NCC2CCCNC2)cc1 (centres undefined),–,–,< 5.00,inhibition [7]: inactive
CC(C)=CCN(Cc1ccc2nc(C)n(C)c(=O)c2c1)c1ccc(C(=O)NCc2nc3ccccc3[nH]2)cc1,0.7,1.4,7.51,–
